Not all results are given here.
Apaf-1 act: activates human Apaf-1 apoptosome | O14727 | 330,000 tested, 0.31% active | Apaf-1 apoptosome caspase-3 activation, DEVD-Rh110 fluorescence; hits give low values | activity change, negative = activation, % at 20 µM;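 active = activity change at or below -40% at 20 µM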
Target sequence (O14727 whole entry, looked up): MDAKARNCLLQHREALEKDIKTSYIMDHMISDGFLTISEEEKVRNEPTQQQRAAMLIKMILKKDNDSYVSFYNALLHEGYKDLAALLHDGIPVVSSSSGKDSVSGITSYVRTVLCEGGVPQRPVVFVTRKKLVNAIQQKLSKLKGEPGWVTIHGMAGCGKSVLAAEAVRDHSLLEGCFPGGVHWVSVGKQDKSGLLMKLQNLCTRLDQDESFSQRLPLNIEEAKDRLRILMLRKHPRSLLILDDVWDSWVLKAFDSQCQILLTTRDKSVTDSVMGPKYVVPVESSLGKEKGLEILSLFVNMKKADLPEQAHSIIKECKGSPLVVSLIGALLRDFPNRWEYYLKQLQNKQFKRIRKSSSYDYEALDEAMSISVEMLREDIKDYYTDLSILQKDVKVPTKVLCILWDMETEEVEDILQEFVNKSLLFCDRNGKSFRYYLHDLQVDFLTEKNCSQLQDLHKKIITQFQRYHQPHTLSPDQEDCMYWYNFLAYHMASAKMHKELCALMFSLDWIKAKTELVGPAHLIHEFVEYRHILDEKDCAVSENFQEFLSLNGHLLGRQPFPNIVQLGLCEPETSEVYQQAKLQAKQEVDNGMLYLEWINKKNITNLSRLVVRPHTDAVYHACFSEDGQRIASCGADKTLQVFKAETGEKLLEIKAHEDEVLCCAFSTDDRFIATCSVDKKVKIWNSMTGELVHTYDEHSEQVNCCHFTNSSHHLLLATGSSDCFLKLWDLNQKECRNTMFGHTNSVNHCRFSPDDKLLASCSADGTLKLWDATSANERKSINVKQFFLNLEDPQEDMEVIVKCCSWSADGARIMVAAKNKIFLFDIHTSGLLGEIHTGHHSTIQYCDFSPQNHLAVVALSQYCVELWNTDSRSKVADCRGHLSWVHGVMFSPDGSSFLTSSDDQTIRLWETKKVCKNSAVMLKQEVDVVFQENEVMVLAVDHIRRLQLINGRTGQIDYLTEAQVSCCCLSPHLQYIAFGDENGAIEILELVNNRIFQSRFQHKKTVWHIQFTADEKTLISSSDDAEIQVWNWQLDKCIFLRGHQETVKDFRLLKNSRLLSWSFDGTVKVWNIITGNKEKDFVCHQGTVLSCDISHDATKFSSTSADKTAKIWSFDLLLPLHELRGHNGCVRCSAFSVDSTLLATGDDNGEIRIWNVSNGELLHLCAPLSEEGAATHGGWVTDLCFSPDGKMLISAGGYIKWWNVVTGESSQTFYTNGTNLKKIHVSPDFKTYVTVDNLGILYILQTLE
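system = biochemical Apaf-1 apoptosome reconstitution | buffer or medium = 20 mM HEPES pH 7.5 with CHAPS, BSA | also added = dATP and cytochrome c as apoptosome triggers, (Z-DEVD)2-Rh110 substrate | incubation = 30 min compound preincubation and 50 min reaction, both room temperature | measured by = fluorescence, 540 nm emission, 480 nm excitation | read-out basis = Caspase-3 cleavage activity downstream of Apaf-1 activation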
Rh110 interf act: Rh110 signal interference in Apaf-1 activator counter-screen; fluorescence interference (activity change), % at 20 µM, hits read low; shares compounds with Apaf-1 act; 980 tested, under 10 active; Rh110 fluorescence interference, quenched caspase reaction, Ex480/Em540;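 active = mean activity change at or below -40% when tested at 20 µM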
Apaf-1 act conf: Apaf-1 (human) activation, single-dose confirmed; shares compounds with Apaf-1 act; 980 tested, 5% active; AID 504617; activity change, negative = activation, % at 20 µM; reconstituted apoptosome caspase-3 activity, DEVD-Rh110 fluorescence; hits give low values;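 active = mean activity change at or below -40%, meaning activation of 40% or more, at 20 µM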
Fluor interf act: counter-screen for Apaf-1 activators: fluorescence interference, dose response; shares compounds with Apaf-1 act; AID 588592; fluorescence interference counterscreen, Apaf-1 activator assay; 55 tested, under 10 active; EC50, µM; call rule not given here
Each line names hits and unclear results; the compound was inactive in the other large screens (follow-up assays come after a bar, where shown).

C#CCOCCOCCOCCNc1nc(N2CCN(C(=O)CCCCCCCCCCNC(=O)[C@H](CO)n3cc(CCCSC)nn3)CC2)nc(N2CCN(C(=O)CCCCCCCCCCNC(=O)[C@H](CCCCN)n3cc(C[C@@H](C)CC)nn3)CC2)n1	none
CCOc1cc(/C=N/NC(=O)C(=O)NCCCOC(C)C)cc(Br)c1O	Apaf-1 act -173 | Rh110 interf act inactive | Apaf-1 act conf inactive
COc1cc2cc(NC(C)=O)cc(NCc3ccccc3)c2cc1OC	none
Cc1c(C(=O)N(CCc2ccccc2)Cc2ccccc2)cccc1[N+](=O)[O-]	none
COc1ccc(-c2cc(=O)[nH][nH]2)cc1OC	none
CCCc1cc(=O)oc2c3c(c4c(c12)OC(C)(C)C=C4)OC(C)C(C)C3O (stereo unspecified)	none
O=C(NCCC(=O)N1CCN(c2cccc(Cl)c2)CC1)c1ccc(Br)cc1	none
COCCN(CCOC)Cc1c(O)ccc2c3c(c(=O)oc12)CCC3	Apaf-1 act -336 | Rh110 interf act inactive | Apaf-1 act conf inactive
C=C(C)C(=O)Nc1cccc(C2=NOC3(C2)C[C@@H](C(N)=O)N(C(=O)C(=C)C)C3)c1 (stereo partly specified)	Apaf-1 act -291 | Rh110 interf act inactive | Apaf-1 act conf -133 | Fluor interf act inactive
CCN(CC)CCN(C(=O)c1ccc2c(c1)CCCC2)c1nc2ccc(OC)cc2s1	none
C#CCOCCOCCOCCNc1nc(N2CCN(C(=O)CCCCCCCCCCNC(=O)[C@H](CO)n3cc(CCCSC)nn3)CC2)nc(N2CCN(C(=O)CCCCCCCCCCNC(=O)[C@H](CCCN=C(N)N)n3cc(C[C@@H](C)CC)nn3)CC2)n1	none
CCCCCCCCCC[N+](C)(C)CC/C=C1/c2ccccc2Sc2ccc(Cl)cc21	none
CC(=O)Oc1ccc2c(c1)Oc1cc(OC(C)=O)ccc1C21OC(=O)c2ccccc21	Apaf-1 act -258.8 | Rh110 interf act -154.1 | Apaf-1 act conf -73.3
Cc1cc(C)n2nc(SC(C)C(=O)N(C)c3ccccc3)nc2n1 (stereo unspecified)	Apaf-1 act -54 | Rh110 interf act inactive | Apaf-1 act conf inactive
C[C@@H]1CN([C@@H](C)CO)C(=O)c2cc(NC(=O)Nc3ccc(F)cc3)ccc2O[C@@H]1CN(C)Cc1ccc(Oc2ccccc2)cc1	none
Cc1ccccc1-c1cc2c(nn1)-c1ccccc1C2=O	none
c1csc(Cc2nn3c(-c4ccncc4)nnc3s2)c1	none
Cc1cc(C(C)(C)CC(C)(C)C)ccc1OCCOCC[N+](C)(C)Cc1ccccc1	none
C#CCOCCOCCOCCNc1nc(N2CCN(C(=O)CCCCCCCCCCNC(=O)Cn3cc(CCCCCN)nn3)CC2)nc(N2CCN(C(=O)CCCCCCCCCCNC(=O)Cn3cc(CCCCCN)nn3)CC2)n1	none
CCc1ccc(N2C(=O)C(Cl)=C(Nc3ccc(C(=O)N4CCCC4)cc3)C2=O)cc1	none
COc1ccc(C[C@H]2CN3C(=NC[C@@H]3Cc3ccccc3)N2CCNC(=O)c2ccc(C)c(Br)c2)cc1	none
CCN1CCc2c(sc(NC(=O)c3ccc(C(=O)c4ccccc4)cc3)c2C(N)=O)C1	none
COc1cccc(Cn2c(N)c(C#N)c3nc4ccccc4nc32)c1OC	none
COC(=O)Cn1cnc2c(cnn2-c2ccccc2)c1=O	Apaf-1 act -197 | Rh110 interf act inactive | Apaf-1 act conf inactive
Cc1ccc(C(=O)c2c(C)oc3c2C(=O)C(=O)c2ccccc2-3)cc1	none
CC(=O)c1ccc(OCCCC(=O)N2CCN(S(=O)(=O)c3ccc(C)cc3C)CC2)cc1	none
COc1ccc(C(=O)NCCCNC(=O)c2cc3ccccc3[nH]2)cc1OC	Apaf-1 act -162 | Rh110 interf act inactive | Apaf-1 act conf inactive
O=C(Nc1ccc2c(c1)OCO2)[C@@H]1[C@@H]2C(=O)N(C3CCCCC3)C(=O)[C@@H]2C2c3ccccc3C=CN21 (stereo partly specified)	none
O=C(/C=C/c1ccc(-c2ccccc2[N+](=O)[O-])o1)c1ccc(Br)cc1	none
Cc1cc2nc3ccc(N(C)C)cc3nc2cc1N	none
COc1ccc(NC(=S)Nc2ccccn2)c(OC)c1	Apaf-1 act -48 | Rh110 interf act inactive | Apaf-1 act conf inactive
O=C(OCc1nnc(-c2ccccc2)o1)c1ccc([N+](=O)[O-])s1	none
CN(C)C/C=C/C(=O)Nc1cccc(-c2c[nH]c3ncnc(Oc4ccc(NC(=O)CC(=O)Nc5ccc(F)cc5)cc4F)c23)c1	none
Cn1c(SCC(=O)NNC(=O)c2ccccc2)nnc1C(F)(F)F	Apaf-1 act -97 | Rh110 interf act inactive | Apaf-1 act conf inactive
CCC(=O)N(C1=C(NC)C(=O)c2ccccc2C1=O)C(C)C	none
O=C(CSc1ccc2c(c1)OCCO2)Nc1ccc2c(c1)OCO2	Apaf-1 act -578 | Rh110 interf act inactive | Apaf-1 act conf inactive
CC(C)(C)C(=O)NC1=NN(c2c(Cl)cc(Cl)cc2Cl)C(=O)C1	none
COc1cc(C)c(NC(=O)COc2ccc3c(c2)CCC3)cc1OC	Apaf-1 act -284 | Rh110 interf act inactive | Apaf-1 act conf inactive
N#CCCn1[nH]c(-c2ccccc2)cc1=O	none
CCOC(=O)c1c(C)oc2c1C(=O)c1ccccc1C2=O	none
CC1=NN(c2ccccc2)C(=O)/C1=C\c1ccc(Br)s1	none

Source: PubChem
